Activity calls are given as the source filed them. The rule behind the calls is not given here.
Key:
[1] = Growth inhibition of human HL-60(TB) cells after 48 hrs by sulforhodamine B assay; format: functional; settings: HL-60, 48 h
How it was run: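 Five-dose study across the 60-cell human tumour panel. GI50 is the drug concentration giving a 50% reduction in net protein increase relative to control cells.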

[2] = Growth inhibition of human HOP62 cells after 48 hrs by sulforhodamine B assay; format: functional; settings: HOP-62, 48 h
How it was run: (§1)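 Five-dose testing against a 60-line human tumor cell panel. GI50 is the drug concentration giving a 50% reduction in net protein increase relative to untreated control cells.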

NCI-H23 = assay: Growth inhibition of human NCI-H23 cells after 48 hrs by sulforhodamine B assay; format: functional; settings: NCI-H23, 48 h
How it was run: (§2)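 Five-dose concentration series run across a panel of 60 human tumour cell lines. GI50 is taken as the drug concentration giving a 50% reduction in net protein increase relative to untreated control cells.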

[3] = Growth inhibition of human SF295 cells after 48 hrs by sulforhodamine B assay; format: functional; settings: SF-295, 48 h; how it was run: as §2
[4] = Growth inhibition of human SF539 cells after 48 hrs by sulforhodamine B assay; format: functional; settings: SF-539, 48 h; how it was run: as §2
[5] = Growth inhibition of human SNB75 cells after 48 hrs by sulforhodamine B assay; format: functional; settings: SNB-75, 48 h; how it was run: as §2
U-251 = assay: Growth inhibition of human U251 cells after 48 hrs by sulforhodamine B assay; format: functional; settings: U-251, 48 h; how it was run: as §2
M14 = assay: Growth inhibition of human M14 cells after 48 hrs by sulforhodamine B assay; format: functional; settings: M14, 48 h; how it was run: as §1
SK-MEL-5 = assay: Growth inhibition of human SK-MEL-5 cells after 48 hrs by sulforhodamine B assay; format: functional; settings: SK-MEL-5, 48 h; how it was run: as §2
[6] = Growth inhibition of human IGROV1 cells after 48 hrs by sulforhodamine B assay; format: functional; settings: IGROV-1, 48 h; how it was run: as §1
[7] = Growth inhibition of human NCI-ADR-RES cells after 48 hrs by sulforhodamine B assay; format: functional; how it was run: as §2
786-0 = assay: Growth inhibition of human 786-0 cells after 48 hrs by sulforhodamine B assay; format: functional; settings: 786-0, 48 h; how it was run: as §1
A498 = assay: Growth inhibition of human A498 cells after 48 hrs by sulforhodamine B assay; format: functional; settings: A498, 48 h; how it was run: as §1
ACHN = assay: Growth inhibition of human ACHN cells after 48 hrs by sulforhodamine B assay; format: functional; how it was run: as §1
[8] = Growth inhibition of human Caki1 cells after 48 hrs by sulforhodamine B assay; format: functional; settings: CAKI-1, 48 h; how it was run: as §1
[9] = Growth inhibition of human DU145 cells after 48 hrs by sulforhodamine B assay; format: functional; settings: DU-145, 48 h; how it was run: as §1
MCF7 = assay: Growth inhibition of human MCF7 cells after 48 hrs by sulforhodamine B assay; format: functional; settings: MCF7, 48 h; how it was run: as §1
MDA-MB-231 = assay: Growth inhibition of human MDA-MB-231 cells after 48 hrs by sulforhodamine B assay; format: functional; settings: MDA-MB-231, 48 h; how it was run: as §1
MDA-MB-468 = assay: Growth inhibition of human MDA-MB-468 cells after 48 hrs by sulforhodamine B assay; format: functional; settings: MDA-MB-468, 48 h; how it was run: as §1
Tubulin (Homo sapiens) [10] = molecular target: T1, Tubulin (Homo sapiens) (UniProt P68371+Q9H4B7+P0DPH7+P68366+Q13509+Q71U36+P04350+Q3ZCM7+P07437+P68363+Q9BQE3+Q6PEY2+Q13885+Q9BVA1+Q9BUF5); assay: Inhibition of tubulin polymerization (unknown origin) in rapid phase; format: protein-complex assay
Tubulin (Homo sapiens) [11] = molecular target: T1, Tubulin (Homo sapiens); assay: Induction of tubulin depolymerization (unknown origin) in slow phase; format: protein-complex assay
Tubulin (Homo sapiens) [12] = molecular target: T1, Tubulin (Homo sapiens); assay: Inhibition of tubulin polymerization (unknown origin) in rapid phase assessed as polymerization rate at 10 uM (reference value: 8.6 +/- 0.4 x 10^-4AU/sec); format: protein-complex assay
Tubulin (Homo sapiens) [13] = molecular target: T1, Tubulin (Homo sapiens); assay: Inhibition of tubulin polymerization (unknown origin) in rapid phase assessed as polymerization rate at 100 uM (reference value: 8.6 +/- 0.4 x 10^-4AU/sec); format: protein-complex assay
Tubulin (Homo sapiens) [14] = molecular target: T1, Tubulin (Homo sapiens); assay: Induction of tubulin depolymerization (unknown origin) in slow phase assessed as depolymerization rate at 10 uM (reference value: 1.3 +/- 0.1 10^-5AU/sec); format: protein-complex assay
Tubulin (Homo sapiens) [15] = molecular target: T1, Tubulin (Homo sapiens); assay: Induction of tubulin depolymerization (unknown origin) in slow phase assessed as depolymerization rate at 100 uM (reference value: 1.3 +/- 0.1 10^-5AU/sec); format: protein-complex assay
[16] = Growth inhibition of human UO31 cells after 48 hrs by sulforhodamine B assay; format: functional; settings: UO-31, 48 h
How it was run: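 Five-dose testing across the 60-line human tumour cell panel. GI50 is the drug concentration that gives a 50% reduction in net protein increase relative to control cells.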

K562 = assay: Growth inhibition of human K562 cells after 48 hrs by sulforhodamine B assay; format: functional; settings: K562, 48 h; how it was run: as §1
HT-29 = assay: Growth inhibition of human HT-29 cells after 48 hrs by sulforhodamine B assay; format: functional; settings: HT-29, 48 h; how it was run: as §1
Tubulin (Homo sapiens) [17] = molecular target: T1, Tubulin (Homo sapiens); assay: Inhibition of tubulin polymerization (unknown origin) in rapid phase assessed as polymerization rate at 10 to 100 uM; format: protein-complex assay
Tubulin (Homo sapiens) [18] = molecular target: T1, Tubulin (Homo sapiens); assay: Induction of tubulin depolymerization (unknown origin) in slow phase assessed as depolymerization rate at 10 to 100 uM; format: protein-complex assay

Row | Compound | GI50 [1] [nM] | GI50 [2] [nM] | GI50 (NCI-H23) [nM] | GI50 [3] [nM] | GI50 [4] [nM] | GI50 [5] [nM] | GI50 (U-251) [nM] | GI50 (M14) [nM] | GI50 (SK-MEL-5) [nM] | GI50 [6] [nM] | GI50 [7] [nM] | GI50 (786-0) [nM] | GI50 (A498) [nM] | GI50 (ACHN) [nM] | GI50 [8] [nM] | GI50 [9] [nM] | GI50 (MCF7) [nM] | GI50 (MDA-MB-231) [nM] | GI50 (MDA-MB-468) [nM] | GI50 [16] [nM] | further results
1 | COc1cc(/C(C#N)=C/c2ccc3c(c2)OCCO3)cc(OC)c1OC | 40 | 50 | 160 | 20 | 20 | 30 | 50 | 30 | 30 | 630 | 30 | 40 | 30 | 80 | 50 | 130 | 40 | 170 | 30 | – | inhibition (Tubulin (Homo sapiens) [10]): Dose-dependent effect; Activity (Tubulin (Homo sapiens) [11]): Dose-dependent effect; Activity (Tubulin (Homo sapiens) [12]): 6.9 ×10⁻⁴ AU/sec; Activity (Tubulin (Homo sapiens) [13]): 2 ×10⁻⁴ AU/sec; Activity (Tubulin (Homo sapiens) [14]): 1.6 ×10⁻⁵ AU/sec; Activity (Tubulin (Homo sapiens) [15]): 3.2 ×10⁻⁵ AU/sec
2 | COc1ccc(/C(C#N)=C/c2ccc3c(c2)OCCO3)cc1OC | 2070 | 2980 | 6610 | 2490 | 2560 | 2160 | 3970 | 1630 | 840 | 9400 | 1520 | 3880 | 1350 | 7610 | 2920 | 4690 | 860 | 4690 | 1110 | 5010 | –
3 | N#C/C(=C\c1cc2ccccc2s1)c1ccc2c(c1)OCO2 | 30 | 70 | 320 | 40 | 40 | 20 | 60 | 40 | 60 | 90 | 40 | 880 | 30 | 60 | 50 | 210 | 90 | 180 | 380 | 80 | GI50 (K562): 40 nM; GI50 (HT-29): 30 nM; inhibition (Tubulin (Homo sapiens) [17]): inactive; Activity (Tubulin (Homo sapiens) [18]): inactive
4 | N#C/C(=C\c1cccc2ccccc12)c1ccc2c(c1)OCO2 | 3500 | 3770 | 6450 | 2960 | 2710 | 2450 | 3850 | 3130 | 3200 | 5950 | 2520 | 5620 | 1170 | 4520 | 4180 | 6940 | 1990 | 5110 | 2110 | 6480 | GI50 (K562): 790 nM; GI50 (HT-29): 3020 nM
5 | COc1ccc(/C=C(\C#N)c2ccc3c(c2)OCO3)c(OC)c1 | 1490 | 3300 | 6330 | 1750 | 1610 | – | – | 1320 | 2580 | 8800 | 2410 | 4930 | 1330 | 4920 | – | 3620 | 850 | 3360 | 690 | 6660 | GI50 (K562): 390 nM; GI50 (HT-29): 710 nM
6 | COc1ccc(/C(C#N)=C/c2ccc3c(c2)OCCO3)cc1 | > 100000 | > 100000 | > 100000 | 10600 | 73100 | 21900 | > 100000 | 3870 | 3540 | > 100000 | 4450 | 35800 | > 100000 | > 100000 | > 100000 | > 100000 | 3010 | 69300 | 4290 | > 100000 | –
7 | COc1ccc(/C=C(\C#N)c2ccc3c(c2)OCO3)c2ccccc12 | 1570 | 2140 | 5090 | 1910 | 1580 | 1140 | 2710 | 1680 | 1520 | 4070 | 1650 | 4380 | 410 | 4240 | 2060 | 3490 | 610 | 2430 | 510 | 6240 | GI50 (K562): 530 nM; GI50 (HT-29): 1600 nM
8 | COc1ccc(/C=C(\C#N)c2ccc3c(c2)OCO3)cc1 | 240 | 300 | 860 | 200 | 250 | – | 430 | 120 | 210 | 3600 | 80 | 18900 | 200 | 520 | – | 590 | 80 | 2110 | 280 | 580 | GI50 (K562): 40 nM; GI50 (HT-29): 60 nM; Activity (Tubulin (Homo sapiens) [12]): 8 ×10⁻⁴ AU/sec; Activity (Tubulin (Homo sapiens) [13]): 8.9 ×10⁻⁴ AU/sec; Activity (Tubulin (Homo sapiens) [14]): 1.8 ×10⁻⁵ AU/sec; Activity (Tubulin (Homo sapiens) [15]): 2 ×10⁻⁵ AU/sec
